The results in this text go back to ChEMBL document CHEMBL3244271, “Synthetic sulfur-containing amino acids. Inhibition of transport systems in S37 ascites tumor cells” (J Med Chem, 1978).

Common to all, as to format: cell-based
In assay [1] the test system is S37. Briefly: Inhibition of L-type amino acid transporter-mediated [3H]-L-histidine uptake in mouse S37 cells assessed as residual activity after 2 mins by liquid scintillation counting analysis relative to control. In short, it runs like this:
(§1)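 Mouse-passaged S37 ascites cells were collected 6-8 days post-transplant, washed three times and resuspended in modified Krebs-Ringer phosphate buffer. L-system uptake used [3H]-L-histidine at 0.1 mM for 2 min at 20 °C. Incubation ended on pouring into chilled buffer, followed by three centrifugations to remove entrained label. Pellet wet weight was recorded, the EtOH lysate was scintillation-counted, and results are % of control, averaging duplicate runs on triplicate samples.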

The subject of assay [2] is S37. In words: Inhibition of A-type amino acid transporter-mediated [3H]-L-histidine uptake in mouse S37 cells assessed as residual activity after 2 mins by liquid scintillation counting analysis relative to control. In short, it runs like this:
(§2)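 S37 ascites tumor cells were harvested 6-8 days after transplanting about 0.3 mL of a 1:10 packed-cell suspension. Cells were washed three times in modified Krebs-Ringer phosphate buffer, resuspended, and incubated with [3H]-L-histidine at 10 mM (A system) for 2 min at 20 °C. Uptake was stopped in chilled buffer, and cells were spun, rinsed and weighed wet. Pellets were lysed in 95% EtOH and counted by scintillation. Results are % of control, with duplicate runs on triplicate samples.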

The test system of assay [3] is S37. In words: Inhibition of L-type amino acid transporter-mediated [3H]-L-histidine uptake in mouse S37 cells assessed as residual activity at 5 mM after 2 mins by liquid scintillation counting analysis relative to control.
Assay [4] deals with S37. In words: Inhibition of A-type amino acid transporter-mediated [3H]-L-histidine uptake in mouse S37 cells assessed as residual activity at 5 mM after 2 mins by liquid scintillation counting analysis relative to control.
Assay [5] has as its system S37. Briefly: Inhibition of L-type amino acid transporter-mediated [3H]-L-histidine uptake in mouse S37 cells assessed as residual activity at 10 mM after 2 mins by liquid scintillation counting analysis relative to control. In short, it runs like this: as §1
The subject of assay [6] is S37. In words: Inhibition of A-type amino acid transporter-mediated [3H]-L-histidine uptake in mouse S37 cells assessed as residual activity at 10 mM after 2 mins by liquid scintillation counting analysis relative to control. In short, it runs like this: as §2

On to `NC1(C(=O)O)CCSCC1`, for which the figures for the Activity in assay [1] and in assay [2] were 31% and 81%, respectively.
As for `CSCC[C@H](N)C(=O)O`, the values for the Activity in assay [3] and in assay [4] were 11% and 68%, respectively.
Turning to `O=C(O)C1CCSCN1` (racemic), the Activity in assay [5] was 90%; in assay [6], 85%.
For the compound `N[C@@H](CSCCSC[C@H](N)C(=O)O)C(=O)O`, the Activity in assay [3] is 52%; in assay [4], 70%.
`NC1CCSC1=O` (stereo unspecified): the Activity in assay [5] turned out to be 96%; in assay [6] it was 119%.
In the case of `CC1(C)N[C@H](C(=O)O)CS1`, the values for the Activity in assay [3] and in assay [4] were 45% and 68%, respectively.
As for `O=C(O)[C@@H]1CSCN1`, the figures for the Activity in assay [3] and in assay [4] were 72% and 74%, respectively.
Consider `O=C(O)C1NCCS1` (racemic), for which the values for the Activity in assay [5] and in assay [6] were 63% and 58%, respectively.
For the compound `NC(CCS)C(=O)O` (racemic), the values for the Activity in assay [5] and in assay [6] were 6% and 55%, respectively.
In the case of `N[C@@H](CS)C(=O)O`, the Activity in assay [3] worked out at 16%; in assay [4], 51%.
As for `CCSCC[C@H](N)C(=O)O`, the Activity in assay [3] was 11%; in assay [4], 63%.
As to `CC1N[C@H](C(=O)O)CS1` (stereo partly specified), the figures for the Activity in assay [3] and in assay [4] were 70% and 72%, respectively.
For the compound `O=C(O)[C@@H]1CSCCN1`, the results for the Activity in assay [3] and in assay [4] were 51% and 73%, respectively.
